Measured values taken from ChEMBL document CHEMBL1142924, “N(6)-[(hetero)aryl/(cyclo)alkyl-carbamoyl-methoxy-phenyl]-(2-chloro)-5'-N-ethylcarboxamido-adenosines: the first example of adenosine-related structures with potent agonist activity at the human A(2B) adenosine receptor” (Bioorg Med Chem, 2007).

Legend:
Adenosine receptor A1 = biological target: T1, Adenosine receptor A1 (Homo sapiens, UniProt P30542); experiment: Displacement of [3H]CHA from human adenosine A1 receptor expressed in CHO cells; format: cell-based
T1 sequence (P30542 whole entry): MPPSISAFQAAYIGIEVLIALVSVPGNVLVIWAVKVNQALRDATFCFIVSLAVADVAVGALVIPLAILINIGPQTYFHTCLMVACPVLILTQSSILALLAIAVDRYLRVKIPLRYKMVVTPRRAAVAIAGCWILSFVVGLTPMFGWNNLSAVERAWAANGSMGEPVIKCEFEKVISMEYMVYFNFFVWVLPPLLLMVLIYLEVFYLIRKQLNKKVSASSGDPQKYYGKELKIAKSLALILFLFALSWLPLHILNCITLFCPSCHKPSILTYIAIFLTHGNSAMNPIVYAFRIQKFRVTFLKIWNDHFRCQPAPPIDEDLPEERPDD
Outline: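 Human A1 in CHO cell membranes, pretreated with adenosine deaminase 2 IU/mL for 30 min at 37 °C. 50 µg protein per assay incubated with 1 nM [³H]CHA and 6–8 agonist concentrations in 50 mM Tris-HCl pH 7.4 for 150 min at 25 °C. Nonspecific binding defined by 10 µM CHA. Separated by GF/B filtration, counted by scintillation. Ki from IC50 via Cheng–Prusoff.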

Adenosine receptor A2a = Adenosine receptor A2a (Homo sapiens, UniProt P29274); experiment: Displacement of [3H]CGS-21680 from human adenosine A2A receptor expressed in CHO cells; format: cell-based; parameters: concentration or dose not given beside the values
Chain of Adenosine receptor A2a (P29274 whole entry): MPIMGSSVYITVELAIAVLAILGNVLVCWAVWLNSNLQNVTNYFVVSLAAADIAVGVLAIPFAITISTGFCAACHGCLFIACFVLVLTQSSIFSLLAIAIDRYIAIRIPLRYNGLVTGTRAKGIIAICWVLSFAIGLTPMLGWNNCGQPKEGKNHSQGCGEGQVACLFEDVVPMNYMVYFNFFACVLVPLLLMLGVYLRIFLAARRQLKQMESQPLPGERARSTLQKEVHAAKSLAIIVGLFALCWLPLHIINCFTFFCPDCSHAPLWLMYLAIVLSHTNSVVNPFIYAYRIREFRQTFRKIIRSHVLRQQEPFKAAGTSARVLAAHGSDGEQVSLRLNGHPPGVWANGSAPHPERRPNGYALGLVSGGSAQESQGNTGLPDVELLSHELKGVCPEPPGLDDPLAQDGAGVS

Adenosine receptor A3 = biological target: T2, Adenosine receptor A3 (Homo sapiens, UniProt P0DMS8); experiment: Displacement of [125I]ABMECA from human adenosine A3 receptor expressed in CHO cells
T2 sequence (P0DMS8 whole entry): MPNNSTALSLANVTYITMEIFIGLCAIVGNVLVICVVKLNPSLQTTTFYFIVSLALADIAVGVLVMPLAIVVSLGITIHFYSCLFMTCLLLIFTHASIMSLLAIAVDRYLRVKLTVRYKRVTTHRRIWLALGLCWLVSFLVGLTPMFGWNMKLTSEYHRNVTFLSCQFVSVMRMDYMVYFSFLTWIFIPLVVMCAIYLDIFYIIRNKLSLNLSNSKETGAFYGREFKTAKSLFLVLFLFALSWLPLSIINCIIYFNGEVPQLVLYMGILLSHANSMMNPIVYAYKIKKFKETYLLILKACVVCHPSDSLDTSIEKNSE

Adenosine receptor A2b = biological target: T3, Adenosine receptor A2b (Homo sapiens, UniProt P29275); experiment: Agonist activity at human adenosine A2B receptor expressed in CHO cells assessed as stimulation of cAMP production; format: functional, cell-based
T3 sequence (P29275 whole entry): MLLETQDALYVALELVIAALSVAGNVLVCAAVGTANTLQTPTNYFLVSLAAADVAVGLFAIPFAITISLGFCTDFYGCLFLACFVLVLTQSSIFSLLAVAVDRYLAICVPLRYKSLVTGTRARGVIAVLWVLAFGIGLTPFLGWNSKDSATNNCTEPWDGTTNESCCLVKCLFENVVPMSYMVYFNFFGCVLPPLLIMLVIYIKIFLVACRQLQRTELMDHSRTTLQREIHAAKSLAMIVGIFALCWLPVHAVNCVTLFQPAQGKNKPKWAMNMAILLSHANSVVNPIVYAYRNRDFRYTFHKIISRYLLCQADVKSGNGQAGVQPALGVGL
Outline: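 CHO cells stably expressing human A2B, grown in DMEM/F12 with 10% serum and G418, trypsinized and pelleted. 1 × 10⁶ cells/assay preincubated 10 min at 37 °C with adenosine deaminase 2 IU/mL and Ro 20-1724. Ligands at 1 nM–10 µM added for 5 min, stopped with cold 6% TCA, ether-extracted. cAMP read by [³H]cAMP competition protein binding. EC50 from sigmoid non-linear regression; 3–4 experiments in duplicate.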

| SMILES | Ki (Adenosine receptor A1) [nM] | Activity (Adenosine receptor A2a) [%] | Ki (Adenosine receptor A2a) [nM] | Ki (Adenosine receptor A3) [nM] | EC50 (Adenosine receptor A2b) [nM] |
| --- | --- | --- | --- | --- | --- |
| CCNC(=O)[C@H]1O[C@@H](n2cnc3c(Nc4ccc(OCC(=O)NCc5ccc(OC)cc5)cc4)ncnc32)[C@H](O)[C@@H]1O | 28.3 | 1 | > 1000 | 65.4 | 240 |
| CCNC(=O)[C@H]1O[C@@H](n2cnc3c(Nc4ccc(OCC(=O)Nc5cc(OC)cc(OC)c5)cc4)ncnc32)[C@H](O)[C@@H]1O | 15.3 | 13 | > 1000 | 78.6 | 53.6 |
| CCNC(=O)[C@H]1O[C@@H](n2cnc3c(Nc4ccc(OCC(=O)Nc5ccc(F)cc5)cc4)ncnc32)[C@H](O)[C@@H]1O | 2.3 | 48 | > 1000 | 72.3 | 15.2 |
| CCNC(=O)[C@H]1O[C@@H](n2cnc3c(Nc4ccc(OCC(=O)Nc5ccc(N6CCOCC6)cc5)cc4)ncnc32)[C@H](O)[C@@H]1O | 77.5 | 1 | > 1000 | 320 | 300 |
| CCNC(=O)[C@H]1O[C@@H](n2cnc3c(Nc4ccc(OCC(=O)Nc5ccc6c(c5)OCO6)cc4)ncnc32)[C@H](O)[C@@H]1O | 8.4 | 5 | > 1000 | 81.4 | 35.5 |
| CCNC(=O)[C@H]1O[C@@H](n2cnc3c(Nc4ccc(OCC(=O)NC5CCCCC5)cc4)nc(Cl)nc32)[C@H](O)[C@@H]1O | 30.8 | 46 | > 1000 | 95.8 | 302 |
| CCNC(=O)[C@H]1O[C@@H](n2cnc3c(Nc4ccc(OCC(=O)Nc5ccc(OC)c(OC)c5)cc4)ncnc32)[C@H](O)[C@@H]1O | 7.7 | 30 | > 1000 | 53.2 | 45.4 |
| CCNC(=O)[C@H]1O[C@@H](n2cnc3c(Nc4ccc(OCC(=O)Nc5ccccc5)cc4)nc(Cl)nc32)[C@H](O)[C@@H]1O | 30.5 | 36 | > 1000 | 107 | 42.6 |
| CCNC(=O)[C@H]1O[C@@H](n2cnc3c(Nc4ccc(OCC(=O)Nc5ccccc5C(F)(F)F)cc4)ncnc32)[C@H](O)[C@@H]1O | 31.6 | 1 | > 1000 | 115 | 107 |

Other lines, results leading:

| Ki (Adenosine receptor A1) [nM] | Activity (Adenosine receptor A2a) [%] | Ki (Adenosine receptor A2a) [nM] | Ki (Adenosine receptor A3) [nM] | EC50 (Adenosine receptor A2b) [nM] | SMILES |
| --- | --- | --- | --- | --- | --- |
| 18.6 | 1 | > 1000 | 40.2 | 16.4 | CCNC(=O)[C@H]1O[C@@H](n2cnc3c(Nc4ccc(OCC(=O)Nc5ccc(C(C)(C)C)cc5)cc4)ncnc32)[C@H](O)[C@@H]1O |
| 50.4 | 27 | > 1000 | 101 | 360 | CCNC(=O)[C@H]1O[C@@H](n2cnc3c(Nc4ccc(OCC(=O)Nc5ccc(OC)cc5)cc4)nc(Cl)nc32)[C@H](O)[C@@H]1O |
| 5.2 | 28 | > 1000 | 85.2 | 30.2 | CCNC(=O)[C@H]1O[C@@H](n2cnc3c(Nc4ccc(OCC(=O)Nc5ccc(I)cc5)cc4)ncnc32)[C@H](O)[C@@H]1O |
| 20.4 | 49 | > 1000 | 82.7 | 150 | CCNC(=O)[C@H]1O[C@@H](n2cnc3c(Nc4ccc(OCC(=O)NCc5ccccc5)cc4)ncnc32)[C@H](O)[C@@H]1O |
| 3.1 | 35 | > 1000 | 34.2 | 12.3 | CCNC(=O)[C@H]1O[C@@H](n2cnc3c(Nc4ccc(OCC(=O)Nc5ccc(Cl)cc5)cc4)ncnc32)[C@H](O)[C@@H]1O |
| 11.2 | 37 | > 1000 | 42.3 | 32.3 | CCNC(=O)[C@H]1O[C@@H](n2cnc3c(Nc4ccc(OCC(=O)Nc5ccncc5)cc4)ncnc32)[C@H](O)[C@@H]1O |
| 4.7 | 42 | > 1000 | 25.3 | 32.4 | CCNC(=O)[C@H]1O[C@@H](n2cnc3c(Nc4ccc(OCC(=O)Nc5ccc(OC)cc5)cc4)ncnc32)[C@H](O)[C@@H]1O |
| 22.6 | 49 | > 1000 | 75.7 | 175 | CCNC(=O)[C@H]1O[C@@H](n2cnc3c(Nc4ccc(OCC(=O)NCc5ccccc5)cc4)nc(Cl)nc32)[C@H](O)[C@@H]1O |
| 16.2 | 40 | > 1000 | 72.5 | 315 | CCNC(=O)[C@H]1O[C@@H](n2cnc3c(Nc4ccc(OCC(=O)NC5CCCCC5)cc4)ncnc32)[C@H](O)[C@@H]1O |
| 8.5 | 45 | > 1000 | 38.4 | 7.3 | CCNC(=O)[C@H]1O[C@@H](n2cnc3c(Nc4ccc(OCC(=O)Nc5ccccc5)cc4)ncnc32)[C@H](O)[C@@H]1O |
| 3.5 | 26 | > 1000 | 36.4 | 10.5 | CCNC(=O)[C@H]1O[C@@H](n2cnc3c(Nc4ccc(OCC(=O)Nc5ccc(Br)cc5)cc4)ncnc32)[C@H](O)[C@@H]1O |
